B1: Osa-1-4 twister ribozyme (parent)
chain: CCGCCUAACACUGCCAAUGCCGGUCCCAAGCCCGGAUAAAAGUGGAGGGGGCGG

Variants of: B1
Assay: self-cleavage, relative activity (ratio to wild type); higher = more cleavage; co-transcriptional
Outline: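 Values are relative activity: the fraction cleaved, normalised to wild type. A doped DNA template for a 54-nucleotide twister ribozyme from Oryza sativa had 97 % wild-type base and 1 % of each other base at the 48 positions downstream of the cleavage site. The RNA was transcribed in vitro for 2 h at 37 °C so that it could cleave itself co-transcriptionally, then sequenced deeply, with cleavage status scored from the presence or absence of upstream sequence in reads.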

Row | Variant | self-cleavage
1 | CCGCCUAACACUGCCAAUGCGGGUCCGAAGCCCGGAUAAAAGUGGAGGGGGCGG [C21G C27G] | 0.03
2 | CCGCCUAACACUGCCAAUGCGGGUCCUAAGCCCGGAUAAAAGUGGAGGGGGCGG [C21G C27U] | 0.02
3 | CCGCCUAACACUGCCAAUGCGGGUCCCAAGACCGGAUAAAAGUGGAGGGGGCGG [C21G C31A] | 0.02
4 | CCGCCUAACACUGCCAAUGCGGGUCCCAAGGCCGGAUAAAAGUGGAGGGGGCGG [C21G C31G] | 0.06
5 | CCGCCUAACACUGCCAAUGCGGGUCCCAAGUCCGGAUAAAAGUGGAGGGGGCGG [C21G C31U] | 0.05
6 | CCGCCUAACACUGCCAAUGCGGGUCCCAAGCACGGAUAAAAGUGGAGGGGGCGG [C21G C32A] | 0.03
7 | CCGCCUAACACUGCCAAUGCGGGUCCCAAGCGCGGAUAAAAGUGGAGGGGGCGG [C21G C32G] | 0.06
8 | CCGCCUAACACUGCCAAUGCGGGUCCCAAGCUCGGAUAAAAGUGGAGGGGGCGG [C21G C32U] | 0.02
9 | CCGCCUAACACUGCCAAUGCGGGUCCCAAGCCAGGAUAAAAGUGGAGGGGGCGG [C21G C33A] | 0.03
10 | CCGCCUAACACUGCCAAUGCGGGUCCCAAGCCGGGAUAAAAGUGGAGGGGGCGG [C21G C33G] | 0.05
11 | CCGCCUAACACUGCCAAUGCGGGUCCCAAGCCUGGAUAAAAGUGGAGGGGGCGG [C21G C33U] | 0.05
12 | CCGCCUAACACUGCCAAUGCGGGUCCCAAGCCCGGAUAAAAGUGGAGGGGGAGG [C21G C52A] | 0.1
13 | CCGCCUAACACUGCCAAUGCGGGUCCCAAGCCCGGAUAAAAGUGGAGGGGGGGG [C21G C52G] | 0.18
14 | CCGCCUAACACUGCCAAUGCGGGUCCCAAGCCCGGAUAAAAGUGGAGGGGGUGG [C21G C52U] | 0.1
15 | CCGCCUAACACUACCAAUGCGGGUCCCAAGCCCGGAUAAAAGUGGAGGGGGCGG [C21G G13A] | 0.02
16 | CCGCCUAACACUCCCAAUGCGGGUCCCAAGCCCGGAUAAAAGUGGAGGGGGCGG [C21G G13C] | 0.01
17 | CCGCCUAACACUUCCAAUGCGGGUCCCAAGCCCGGAUAAAAGUGGAGGGGGCGG [C21G G13U] | 0.02
18 | CCGCCUAACACUGCCAAUACGGGUCCCAAGCCCGGAUAAAAGUGGAGGGGGCGG [C21G G19A] | 0.05
19 | CCGCCUAACACUGCCAAUCCGGGUCCCAAGCCCGGAUAAAAGUGGAGGGGGCGG [C21G G19C] | 0.02
20 | CCGCCUAACACUGCCAAUUCGGGUCCCAAGCCCGGAUAAAAGUGGAGGGGGCGG [C21G G19U] | 0.03
21 | CCGCCUAACACUGCCAAUGCGAGUCCCAAGCCCGGAUAAAAGUGGAGGGGGCGG [C21G G22A] | 0.49
22 | CCGCCUAACACUGCCAAUGCGCGUCCCAAGCCCGGAUAAAAGUGGAGGGGGCGG [C21G G22C] | 0.16
23 | CCGCCUAACACUGCCAAUGCGUGUCCCAAGCCCGGAUAAAAGUGGAGGGGGCGG [C21G G22U] | 0.5
24 | CCGCCUAACACUGCCAAUGCGGAUCCCAAGCCCGGAUAAAAGUGGAGGGGGCGG [C21G G23A] | 0.07
25 | CCGCCUAACACUGCCAAUGCGGCUCCCAAGCCCGGAUAAAAGUGGAGGGGGCGG [C21G G23C] | 0.03

Row | Variant | self-cleavage
26 | CCGCCUAACACUGCCAAUGCGGUUCCCAAGCCCGGAUAAAAGUGGAGGGGGCGG [C21G G23U] | 0.07
27 | CCGCCUAACACUGCCAAUGCGGGUCCCAAACCCGGAUAAAAGUGGAGGGGGCGG [C21G G30A] | 0.02
28 | CCGCCUAACACUGCCAAUGCGGGUCCCAACCCCGGAUAAAAGUGGAGGGGGCGG [C21G G30C] | 0.02
29 | CCGCCUAACACUGCCAAUGCGGGUCCCAAUCCCGGAUAAAAGUGGAGGGGGCGG [C21G G30U] | 0.02
30 | CCGCCUAACACUGCCAAUGCGGGUCCCAAGCCCAGAUAAAAGUGGAGGGGGCGG [C21G G34A] | 0.3
31 | CCGCCUAACACUGCCAAUGCGGGUCCCAAGCCCCGAUAAAAGUGGAGGGGGCGG [C21G G34C] | 0.83
32 | CCGCCUAACACUGCCAAUGCGGGUCCCAAGCCCUGAUAAAAGUGGAGGGGGCGG [C21G G34U] | 0.89
33 | CCGCCUAACACUGCCAAUGCGGGUCCCAAGCCCGAAUAAAAGUGGAGGGGGCGG [C21G G35A] | 0.08
34 | CCGCCUAACACUGCCAAUGCGGGUCCCAAGCCCGCAUAAAAGUGGAGGGGGCGG [C21G G35C] | 0.03
35 | CCGCCUAACACUGCCAAUGCGGGUCCCAAGCCCGUAUAAAAGUGGAGGGGGCGG [C21G G35U] | 0.06
36 | CCGCCUAACACUGCCAAUGCGGGUCCCAAGCCCGGAUAAAAAUGGAGGGGGCGG [C21G G42A] | 0.05
37 | CCGCCUAACACUGCCAAUGCGGGUCCCAAGCCCGGAUAAAACUGGAGGGGGCGG [C21G G42C] | 0.05
38 | CCGCCUAACACUGCCAAUGCGGGUCCCAAGCCCGGAUAAAAUUGGAGGGGGCGG [C21G G42U] | 0.02
39 | CCGCCUAACACUGCCAAUGCGGGUCCCAAGCCCGGAUAAAAGUAGAGGGGGCGG [C21G G44A] | 0.09
40 | CCGCCUAACACUGCCAAUGCGGGUCCCAAGCCCGGAUAAAAGUCGAGGGGGCGG [C21G G44C] | 0.08
41 | CCGCCUAACACUGCCAAUGCGGGUCCCAAGCCCGGAUAAAAGUUGAGGGGGCGG [C21G G44U] | 0.08
42 | CCGCCUAACACUGCCAAUGCGGGUCCCAAGCCCGGAUAAAAGUGAAGGGGGCGG [C21G G45A] | 0.04
43 | CCGCCUAACACUGCCAAUGCGGGUCCCAAGCCCGGAUAAAAGUGCAGGGGGCGG [C21G G45C] | 0.02
44 | CCGCCUAACACUGCCAAUGCGGGUCCCAAGCCCGGAUAAAAGUGUAGGGGGCGG [C21G G45U] | 0.02
45 | CCGCCUAACACUGCCAAUGCGGGUCCCAAGCCCGGAUAAAAGUGGAAGGGGCGG [C21G G47A] | 0.03
46 | CCGCCUAACACUGCCAAUGCGGGUCCCAAGCCCGGAUAAAAGUGGACGGGGCGG [C21G G47C] | 0.04
47 | CCGCCUAACACUGCCAAUGCGGGUCCCAAGCCCGGAUAAAAGUGGAUGGGGCGG [C21G G47U] | 0.03
48 | CCGCCUAACACUGCCAAUGCGGGUCCCAAGCCCGGAUAAAAGUGGAGAGGGCGG [C21G G48A] | 0.03
49 | CCGCCUAACACUGCCAAUGCGGGUCCCAAGCCCGGAUAAAAGUGGAGCGGGCGG [C21G G48C] | 0.03
